Experimental data collected from several papers.
Compare with care: the assays were run in different laboratories.
Medium: plasma

Structure (SMILES)	species	route	dose	setting	Tmax [min]
O=C1CC[C@H](N2Cc3cc(N4CCN(CC5CCN(c6ccc([C@@H]7c8ccc(O)cc8CC[C@@H]7c7ccccc7)cc6)CC5)CC4)ccc3C2=O)C(=O)N1	male Sprague-Dawley rat	oral	20 mg/kg	fasted	200
CN1Cc2c(N)cccc2C(=O)N1C1CCC(=O)NC1=O (centres unmarked)	male Sprague-Dawley rat	oral	3 mg/kg		~18
CC(=O)CC(=O)C1CC(C)C(=O)C1=O (centres unmarked)	male Sprague-Dawley rat	intravenous	20 mg/kg		6.6
N#C[C@@]12C[C@@H]1[C@@H](n1cnc3c(N[C@@H](C4CCC4)C4CC4)nc(I)nc31)[C@H](O)[C@@H]2O	male Wistar rat	oral	3 mg/kg		120
O=c1cc(-c2ccc(O)c(O)c2)oc2cc(O)cc(O)c12	male Sprague-Dawley rat	oral	30 mg/kg		30
Nc1ccc(/C=C/C(=O)NCc2cc3cc(-c4ccc(C(=O)N5CCC(F)(F)CC5)cc4)cc(-c4ccc(F)cc4)c3o2)cn1	rat	oral	3 mg/kg		240
CC(=Nc1ccc(N=Cc2cnccn2)cc1)N(C)C	male Sprague-Dawley rat	oral	200 mg/kg	single dose	≤ 5
Cc1c(C(=O)O)ccc2c3n(nc12)[C@@H]1[C@H](C3)N(CC2CC2)[C@@]2(C(=O)Nc3cc(Cl)ccc32)[C@H]1c1cccc(Cl)c1F	male rat	oral	2 mg/kg		78
CC1(CN)CCN(c2cnc3c(Sc4ccncc4Cl)n[nH]c3n2)CC1	male Sprague-Dawley rat	oral	10 mg/kg		4.98
O=C(C=Cc1ccccc1)Nc1cc(-c2ccnc(N3CCC(O)CC3)c2)ccn1	female Sprague-Dawley rat	oral	50 mg/kg		30
C[C@H]1[C@@H](O)O[C@@H]2O[C@@]3(C)CC[C@H]4[C@H](C)CC[C@@H]1[C@@]24OO3	Sprague-Dawley rat	oral	10 mg/kg		27
